This note sets out measurements from PMC9274295 (International Journal of Nanomedicine, 2022).

The subject of one experiment is SKOV-3 cells. The experiment can be described thus: Combination index of PTX and CBP. It counts as cell-based, Human. The settings on record: read-out: IC50 of a single drug. The method in brief:
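SKOV-3 cells cultured in McCoy's 5A with 10% FBS and penicillin-streptomycin at 37°C, 5% CO2. Seeded at 5.0×10³ cells/well and left overnight. Exposed for 48 h to each drug alone and to mixtures at various ratios, with the mixtures' final PTX at 0.2–50.0 μM. CCK-8 added for 2 h, then absorbance read at 450 nm. Data given as mean ± SD, n = 3.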

The next experiment relates to SKOV-3 tumor. Nature of the experiment: In vivo targeting. The settings on record: 0.11 µg DiR/g i.v., 1-24 h, tumor-bearing NU/NU mice. Put shortly:
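Tumors made by injecting 1.0×10⁷ SKOV-3 cells/100 µL into the right lower abdomen of female NU/NU mice aged 5–6 weeks. At about 400 mm³, mice were randomised to free DiR or DiR-labelled liposomes, given by tail vein. Mice were anaesthetised with 4.0% chloral hydrate and imaged at 1, 2, 6, 12 and 24 h. They were then killed for ex vivo imaging and quantification of the tumor, heart, liver, spleen, lungs and kidneys.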

Structures are written as SMILES. pIC50: −log10 of the molar value. Read-outs that look alike come from different tables or passages of the source.

On to `N.N.O=C([O-])C1(C(=O)[O-])CCC1.[Pt+2]` [CBP, carboplatin], for which the pIC50 with SKOV-3 cells (single drug, SKOV-3 cells, 48 h, CCK-8) was 4.72. Regarding `CCCCCCCCCCCCCCCCCCN1/C(=C/C=C/C=C/C=C/C2=[N+](CCCCCCCCCCCCCCCCCC)c3ccccc3C2(C)C)C(C)(C)c2ccccc21.[I-]` [DiR], the “Enrichment in the tumor site” value in the experiment on SKOV-3 tumor was “not enriched in the tumor site”. On to `CC(=O)O[C@H]1C(=O)[C@@]2(C)[C@H]([C@H](OC(=O)c3ccccc3)[C@]3(O)C[C@H](OC(=O)[C@H](O)[C@@H](NC(=O)c4ccccc4)c4ccccc4)C(C)=C1C3(C)C)[C@]1(OC(C)=O)CO[C@@H]1C[C@@H]2O` [PTX, Paclitaxel], for which the pIC50 with SKOV-3 cells (Homo sapiens, SK-OV-3, 48 h) was 5.41.

As a reminder, the pIC50 is the negative decadic logarithm of the IC50, by convention in mol/L.
